# Data from ChEMBL document CHEMBL1123452, “Synthesis and hypolipidemic activities of 5-thienyl-4-oxazoleacetic acid derivatives” (1986).
# Assays:
# [1] = species on record: Rattus norvegicus; assay: Percent decrease in serum cholesterol (Cho) after 7 days at 0.05 percent in the diet of SD male rats in comparison to control animals; type: functional
# Method in brief: (§1)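 Normal SD male rats, five per group. Compound mixed into CE-2 powder diet at 50 mg/100 g (mg %), fed ad libitum for 7 days; controls received plain CE-2 powder. Total serum cholesterol measured by the Zak method and triglyceride by the Van Handel method after the feeding period. Activity expressed as percent depression versus the control-group mean. Single experiments.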
# [2] = species on record: Rattus norvegicus; assay: Percent decrease in triglyceride (TG) after 7 days at 0.05 percent in the diet of SD male rats in comparison to control animals; type: functional; method in brief: as §1
SMILES,Reduction [1],Reduction [2]
CCOC(=O)Cc1nc(-c2ccc(OC)cc2)oc1-c1ccsc1,4%,0%
O=C(OCc1nc(-c2ccc(F)cc2)oc1-c1ccsc1)c1cccnc1,0%,17%
CCOC(=O)C(C)c1nc(-c2ccc(F)cc2)oc1-c1ccsc1 (configuration not stated),6%,19%
O=C(O)CCc1nc(-c2ccc(Cl)cc2)oc1-c1ccsc1,5%,51%
CCOC(=O)Cc1nc(-c2cccc(Cl)c2)oc1-c1ccsc1,8%,61%
CCOC(=O)c1nc(-c2ccccc2)oc1-c1ccccc1,9%,-30%
C=CCc1nc(-c2ccc(F)cc2)oc1-c1ccsc1,-2%,3%
NC(=O)Cc1nc(-c2ccc(F)cc2)oc1-c1ccsc1,19%,13%
OCc1nc(-c2ccc(F)cc2)oc1-c1ccsc1,-10%,-34%
CCOC(=O)Cc1nc(-c2ccc(Cl)cc2)oc1-c1ccc(C)s1,4%,39%
CCOC(=O)Cc1nc(-c2ccc(OC)cc2)oc1-c1ccccc1,0%,15%
CCOC(=O)Cc1nc(-c2ccc(C)cc2)oc1-c1ccsc1,5%,4%
CCOC(=O)Cc1nc(-c2ccccc2)oc1-c1cccs1,11%,7%
NC(=O)Cc1nc(-c2ccccc2)oc1-c1ccsc1,20%,3%
CCOC(=O)Cc1nc(-c2ccccc2)oc1-c1ccsc1,15%,41%
COC(=O)c1nc(-c2ccc(F)cc2)oc1-c1ccsc1,5%,16%
CCOC(=O)Cc1nc(-c2ccc(Cl)cc2)oc1-c1ccsc1,16%,47%
CCNC(=O)Cc1nc(-c2ccc(F)cc2)oc1-c1ccsc1,-5%,23%
CCOC(=O)Cc1nc(-c2ccc(F)cc2)oc1-c1ccccc1,3%,-4%
O=C(O)c1ncoc1-c1ccccc1,2%,11%
CCOC(=O)Cc1nc(-c2ccsc2)oc1-c1ccc(F)cc1,11%,15%
CC(C)OC(=O)Cc1nc(-c2ccc(Cl)cc2)oc1-c1ccsc1,9%,29%
CCCCOC(=O)Cc1nc(-c2ccc(Cl)cc2)oc1-c1ccsc1,22%,17%
CCCCCOC(=O)Cc1nc(-c2ccc(Cl)cc2)oc1-c1ccsc1,19%,45%
O=C(O)Cc1nc(-c2cccc(Cl)c2)oc1-c1ccsc1,7%,38%
Cc1ccc(-c2nc(CC(=O)O)c(-c3ccsc3)o2)cc1,9%,14%

SMILES,Reduction [1],Reduction [2]
CCOC(=O)Cc1nc(-c2ccc(C)cc2)oc1-c1ccccc1,5%,-18%
CCOC(=O)CCc1nc(-c2ccc(Cl)cc2)oc1-c1ccsc1,0%,34%
CCOC(=O)Cc1nc(-c2ccccc2)oc1-c1ccccc1,13%,6%
CCCCCCCCOC(=O)Cc1nc(-c2ccc(F)cc2)oc1-c1ccsc1,12%,13%
CCOC(=O)Cc1nc(-c2ccc(F)cc2)oc1-c1cccs1,17%,31%
COc1ccc(-c2nc(CC(=O)O)c(-c3ccsc3)o2)cc1,3%,26%
CCCCCCCCCCCCOC(=O)Cc1nc(-c2ccc(F)cc2)oc1-c1ccsc1,18%,34%
O=C(O)Cc1nc(-c2ccccc2)oc1-c1ccccc1,6%,20%
CCOC(=O)Cc1nc(-c2ccc(Cl)cc2)oc1-c1ccccc1,7%,-12%
CCOC(=O)Cc1nc(-c2ccc(Cl)cc2)oc1-c1ccc(F)cc1,22%,3%
CCN(CC)C(=O)Cc1nc(-c2ccc(F)cc2)oc1-c1ccsc1,-2%,2%
CCCCCOC(=O)Cc1nc(-c2ccccc2)oc1-c1ccsc1,20%,30%
CCCCNC(=O)Cc1nc(-c2ccc(F)cc2)oc1-c1ccsc1,-8%,13%
CC(C)OC(=O)Cc1nc(-c2ccc(F)cc2)oc1-c1ccsc1,8%,27%
O=C(O)Cc1nc(-c2ccc(Br)cc2)oc1-c1ccccc1,4%,-14%
CCCCCOC(=O)Cc1nc(-c2ccc(F)cc2)oc1-c1ccsc1,13%,20%
O=C(O)Cc1nc(-c2ccc(Cl)c(Cl)c2)oc1-c1ccsc1,9%,34%
O=C(O)Cc1nc(-c2ccsc2)oc1-c1ccc(F)cc1,13%,31%
CCOC(=O)Cc1nc(-c2ccc(Cl)c(Cl)c2)oc1-c1ccsc1,14%,17%
O=C(Cc1nc(-c2ccc(Cl)cc2)oc1-c1ccsc1)OCC(O)CO (configuration not stated),15%,43%
O=C(O)Cc1nc(-c2ccccc2Cl)oc1-c1ccsc1,1%,22%
COC(=O)Cc1nc(-c2ccc(Cl)cc2)oc1-c1ccsc1,14%,29%
C=CCOC(=O)Cc1nc(-c2ccc(Cl)cc2)oc1-c1ccsc1,11%,39%
CCOC(=O)Cc1nc(-c2ccc(Br)cc2)oc1-c1ccccc1,10%,-7%
NC(=O)Cc1nc(-c2ccc(Cl)cc2)oc1-c1ccsc1,16%,12%
CCOC(=O)Cc1nc(-c2ccc(Cl)cc2)oc1-c1cccs1,15%,-10%

SMILES,Reduction [1],Reduction [2]
CCCCCCCCCCCCCCCCCCOC(=O)Cc1nc(-c2ccc(F)cc2)oc1-c1ccsc1,18%,26%
O=C(O)Cc1nc(-c2ccccc2)oc1-c1cccs1,-4%,28%
CCOC(=O)Cc1nc(-c2cc(OC)c(OC)c(OC)c2)oc1-c1ccccc1,0%,-19%
O=C(O)Cc1nc(-c2ccc(Cl)cc2)oc1-c1ccccc1,6%,14%
OCCc1nc(-c2ccc(F)cc2)oc1-c1ccsc1,4%,1%
Cc1ccc(-c2oc(-c3ccc(Cl)cc3)nc2CC(=O)O)s1,9%,-4%
O=C(Cc1nc(-c2ccc(Cl)cc2)oc1-c1ccsc1)OCc1cccnc1,13%,3%
O=C(O)Cc1nc(-c2ccccc2)oc1-c1ccsc1,15%,41%
CCOC(=O)Cc1nc(-c2ccc(C)cc2)oc1-c1cccs1,9%,-14%
CCOC(=O)Cc1nc(-c2ccc(F)cc2)oc1-c1ccsc1,19%,41%
CCOC(=O)Cc1nc(-c2ccc(Br)cc2)oc1-c1ccc(F)cc1,12%,-5%
CCCCOC(=O)Cc1nc(-c2ccc(F)cc2)oc1-c1ccsc1,20%,19%
O=C(OCCc1nc(-c2ccc(F)cc2)oc1-c1ccsc1)c1cccnc1,-2%,3%
O=C(O)Cc1nc(-c2ccc(F)cc2)oc1-c1cccs1,17%,27%
CCCCOC(=O)Cc1nc(-c2ccccc2)oc1-c1ccsc1,15%,21%
CCOC(=O)Cc1nc(-c2ccc(Cl)cc2)oc1-c1ccc(Br)s1,0%,20%
CCc1nc(-c2ccc(F)cc2)oc1-c1ccsc1,-4%,20%
O=C(O)Cc1nc(-c2ccc(F)cc2)oc1-c1ccsc1,23%,39%
CC(C(=O)O)c1nc(-c2ccc(F)cc2)oc1-c1ccsc1 (configuration not stated),6%,40%
CCOC(=O)C(C)(C)Oc1ccc(Cl)cc1 [CLOFIBRATE],15%,16%
CCOC(=O)Cc1nc(-c2ccc(F)cc2)oc1-c1ccc(F)cc1,7%,39%
O=C(O)Cc1nc(-c2ccc(Cl)cc2)oc1-c1ccsc1,16%,43%
CCOC(=O)Cc1nc(-c2ccccc2Cl)oc1-c1ccsc1,-5%,15%
O=C(O)Cc1nc(-c2ccc(Cl)cc2)oc1-c1cccs1,16%,38%
